From ChEMBL document CHEMBL3297707, “Dual protonophore-chitinase inhibitors dramatically affect O. volvulus molting” (J Med Chem, 2014)
Calls of active or inactive are those of the source. No cut-off for these calls is given here.

Assays:
HEK-293T [1] = assay: Protonophoric activity in human HEK293T/17 cells assessed as mitochondrial membrane depolarization at 50 uM for 30 mins by TMRE dye based flow cytometry; type: functional, cell-based
Method in brief: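 Trypsinized HEK 293T/17 cells at 1–2 × 10^6/mL in 10% FBS DMEM, exposed to 50 μM compound or DMSO for 30 min at 37 °C. TMRE (~450 nM final) added for 30 min in the dark at 37 °C. Cells washed with 0.2% BSA/PBS; membrane polarization read by flow cytometry on 1–2 × 10^6 cells per sample.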

Chitinase [2] = biological target: T1, Chitinase (Onchocerca volvulus, UniProt Q25615); assay: Inhibition of Onchocerca volvulus L3 larvae chitinase using 20 uM 4-methylumbelliferyl-N,N',N''-beta-chitotrioside as substrate after 10 mins by microplate reader analysis
T1 sequence (Q25615 whole entry): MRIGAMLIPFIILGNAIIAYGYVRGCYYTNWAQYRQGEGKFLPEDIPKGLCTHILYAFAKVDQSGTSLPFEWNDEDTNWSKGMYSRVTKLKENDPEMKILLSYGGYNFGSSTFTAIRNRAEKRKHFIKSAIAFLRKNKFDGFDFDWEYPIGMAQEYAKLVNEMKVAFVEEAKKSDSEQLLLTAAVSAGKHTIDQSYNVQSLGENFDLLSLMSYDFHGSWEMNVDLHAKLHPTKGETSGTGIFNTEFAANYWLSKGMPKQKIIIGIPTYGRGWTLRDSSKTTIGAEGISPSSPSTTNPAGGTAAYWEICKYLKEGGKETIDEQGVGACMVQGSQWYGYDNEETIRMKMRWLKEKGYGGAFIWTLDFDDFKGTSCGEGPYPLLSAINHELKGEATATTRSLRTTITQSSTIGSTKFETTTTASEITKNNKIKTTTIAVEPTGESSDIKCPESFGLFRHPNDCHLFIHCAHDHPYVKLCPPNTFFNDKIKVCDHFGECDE

HEK-293T [3] = assay: Protonophoric activity in human HEK293T/17 cells assessed as mitochondrial membrane depolarization at 50 uM for 30 mins by TMRE dye based fluorescence spectrometry; type: functional, cell-based
Method in brief: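 HEK 293T/17 cells suspended at 1–2 × 10^6/mL in 10% FBS DMEM, given 50 μM compound or DMSO for 30 min at 37 °C, then stained with TMRE (~450 nM final) for 30 min in the dark at 37 °C. After washes in 0.2% BSA/PBS, fluorescence read on a plate reader (ex 549, em 575 nm). Mean ± sd, n = 3.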

Onchocerca volvulus [4] = assay: Antiparasitic activity against Onchocerca volvulus assessed as inhibition of L3 to L4 larval molting at 1 uM for 24 hrs measured until 6 days by using inverted microscopic analysis in presence of PBMC; type: functional
Method in brief: (§1)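 O. volvulus L3 larvae pre-incubated with compound for 24 h, then complete medium (20% heat-inactivated FCS) and normal PBMCs added; molting assessed on day 6. Combination lines use a 1:1 mix with CCCP, each at the stated concentration. Percent molting taken over 10 wells, on average 5–10 larvae per well.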

[5] = biological target: T2, Chitinase (Onchocerca volvulus) (UniProt Q25615); assay: Inhibition of Onchocerca volvulus L3 larvae chitinase using 20 uM 4-methylumbelliferyl-N,N',N''-beta-chitotrioside as substrate at 10 uM after 10 mins by microplate reader analysis
T2 sequence (whole entry): T1 sequence (Q25615 whole entry)

Brugia malayi = assay: Inhibition of Brugia malayi chitinase using 20 uM 4-methylumbelliferyl-N,N',N''-beta-chitotrioside as substrate at 10 uM after 10 mins by microplate reader analysis
Entamoeba histolytica = assay: Inhibition of Entamoeba histolytica chitinase using 20 uM 4-methylumbelliferyl-N,N',N''-beta-chitotrioside as substrate at 10 uM after 10 mins by microplate reader analysis
HEK-293T [6] = assay: Cytotoxicity against human HEK293T/17 cells assessed as cell viability at 1 to 10 uM for 24 hrs by MTS assay; type: cell-based
Method in brief: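 HEK 293T/17 cells (2 × 10^4) plated and held 24 h at 37 °C, then treated at 1 and 10 μM final. MTS viability read at 0.5 and 24 h post-incubation.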

Onchocerca volvulus [7] = assay: Antiparasitic activity against Onchocerca volvulus assessed as inhibition of L3 to L4 larval molting at 10 uM for 24 hrs measured until 6 days by using inverted microscopic analysis in presence of PBMC; type: functional, organism-based; method in brief: as §1
Caenorhabditis elegans [8] = assay: Drug accumulation in Caenorhabditis elegans at 10 uM after 6 hrs by LC-MS analysis; type: ADME, organism-based; conditions: in vivo
Method in brief: (§2)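 Synchronized worms grown to late L4 on E. coli OP50 at 25 °C for 40 h, washed and suspended in M9 (~5–10 worms/μL). Compound added at 10 μM (~2 nmol/mg worm) for 6 or 12 h at rt. Worms washed with 0.1% SDS, then water, and lyophilized. Extracted in cold MeOH/MeCN (1:1) with internal standard and quantified by LC-TOF MS against calibration in blank worms. Mean ± sd, n = 3, nmol/mg worm.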

Plasmodium falciparum = assay: Inhibition of Plasmodium falciparum chitinase using 20 uM 4-methylumbelliferyl-N,N',N''-beta-chitotrioside as substrate at 10 uM after 10 mins by microplate reader analysis
Onchocerca volvulus [9] = assay: Antiparasitic activity against Onchocerca volvulus assessed as inhibition of L3 to L4 larval molting at 100 uM for 24 hrs measured until 6 days by using inverted microscopic analysis in presence of PBMC; type: functional, organism-based; method in brief: as §1
Onchocerca volvulus [10] = assay: Antiparasitic activity against Onchocerca volvulus assessed as inhibition of L3 to L4 larval molting at 1 uM for 24 hrs measured until 6 days by using inverted microscopic analysis in presence of PBMC and 1 uM protonophore CCCP; type: functional, organism-based; method in brief: as §1
Onchocerca volvulus [11] = assay: Antiparasitic activity against Onchocerca volvulus assessed as inhibition of L3 to L4 larval molting at 0.5 uM for 24 hrs measured until 6 days by using inverted microscopic analysis in presence of PBMC and 0.5 uM protonophore CCCP; type: functional, organism-based; method in brief: as §1
Onchocerca volvulus [12] = assay: Antiparasitic activity against Onchocerca volvulus assessed as inhibition of L3 to L4 larval molting at 2.5 uM for 24 hrs measured until 6 days by using inverted microscopic analysis in presence of PBMC and 2.5 uM protonophore CCCP; type: functional, organism-based; method in brief: as §1
Chitinase [13] = biological target: T1, Chitinase; assay: Competitive inhibition of Onchocerca volvulus L3 larvae chitinase using 20 uM 4-methylumbelliferyl-N,N',N''-beta-chitotrioside as substrate after 10 mins by microplate reader analysis
Caenorhabditis elegans [14] = assay: Drug accumulation in Caenorhabditis elegans at 10 uM after 12 hrs by LC-MS analysis; type: ADME, organism-based; conditions: in vivo; method in brief: as §2
Caenorhabditis elegans [15] = assay: Toxicity in Caenorhabditis elegans; type: organism-based; conditions: in vivo
Caenorhabditis elegans [16] = assay: Drug metabolism in Caenorhabditis elegans assessed as 5-iodo closantel formation after 12 hrs by LC/MS analysis; type: ADME, organism-based; conditions: in vivo
Caenorhabditis elegans [17] = assay: Drug metabolism in Caenorhabditis elegans assessed as glucordinated metabolite formation after 12 hrs by LC/MS analysis; type: ADME, organism-based; conditions: in vivo
Caenorhabditis elegans [18] = assay: Drug metabolism in Caenorhabditis elegans assessed as sulfated metabolite formation after 12 hrs by LC/MS analysis; type: ADME, organism-based; conditions: in vivo
Caenorhabditis elegans [19] = assay: Drug metabolism in Caenorhabditis elegans assessed as glycosylated metabolite formation after 12 hrs by LC/MS analysis; type: ADME, organism-based; conditions: in vivo
Caenorhabditis elegans [20] = assay: Drug metabolism in Caenorhabditis elegans assessed as 3-iodo closantel formation after 12 hrs by LC/MS analysis; type: ADME, organism-based; conditions: in vivo

Structure (SMILES) | Activity (HEK-293T [1]) | IC50 (Chitinase [2]) [µM] | Activity (HEK-293T [3]) | inhibition (Onchocerca volvulus [7]) | Drug uptake (Caenorhabditis elegans [8]) | also measured
COc1c(I)cc(I)cc1C(=O)N(C)c1ccc(Oc2ccccc2)cc1 | inactive | 3.71 | inactive |  |  | 
CN(C(=O)c1cc(I)cc(I)c1O)c1ccc(Oc2ccccc2)cc1 |  | 1.81 |  |  |  | 
O=C(Nc1ccc(Oc2ccc(F)cc2)cc1)c1cc(I)cc(I)c1O |  | 1.57 |  |  |  | 
O=C(Nc1ccc(Oc2ccc(Cl)cc2)cc1)c1cc(I)cc(I)c1O | Active | 0.7 | Active | Active | Active | inhibition at 1 µM (Onchocerca volvulus [4]): 84%; inhibition [5]: Active; inhibition (Brugia malayi): inactive; inhibition (Entamoeba histolytica): inactive; Activity (HEK-293T [6]): Non-toxic
N#CC(C#N)=NNc1cccc(Cl)c1 [CARBONYL CYANIDE M-CHLOROPHENYLHYDRAZONE] |  |  |  | Active | Active | 
O=C(Nc1ccc(-c2ccc(Cl)cc2)cc1)c1cc(I)cc(I)c1O |  | 0.37 |  |  | Active | inhibition [5]: Active; inhibition (Plasmodium falciparum): inactive; inhibition (Brugia malayi): inactive; inhibition (Entamoeba histolytica): inactive
COc1c(I)cc(I)cc1C(=O)Nc1ccc(Oc2ccc(Cl)cc2)cc1 | inactive | 0.6 | inactive | Active | Active | inhibition (Onchocerca volvulus [9]): Active; inhibition (Onchocerca volvulus [4]): inactive; inhibition (Onchocerca volvulus [10]): inactive; inhibition (Onchocerca volvulus [11]): inactive; inhibition [5]: Active; inhibition (Plasmodium falciparum): inactive; inhibition (Brugia malayi): inactive; inhibition (Entamoeba histolytica): inactive; inhibition (Onchocerca volvulus [12]): Active
O=C(Nc1ccc(Oc2ccc(Cl)cc2)cc1)c1cc(I)cc(I)c1 | inactive | 0.87 | inactive |  | Active | 
Cc1ccc(Oc2ccc(NC(=O)c3cc(I)cc(I)c3O)cc2)cc1 |  | 1.11 |  |  |  | 
O=C(Nc1ccc(Oc2cccc(Cl)c2)cc1)c1cc(I)cc(I)c1O |  | 1.74 |  |  |  | 
O=C(Nc1ccc(Oc2ccc(Cl)cc2)c(Cl)c1)c1cc(I)cc(I)c1O [RAFOXANIDE] | Active | 0.34 | Active | Active | 1.55 nmol/mg | Ki (Chitinase [13]): 0.13 µM; inhibition at 1 µM (Onchocerca volvulus [4]): 84%; Drug uptake (Caenorhabditis elegans [14]): 1.73 nmol/mg; inhibition [5]: Active; inhibition (Brugia malayi): inactive; inhibition (Entamoeba histolytica): inactive; Activity (HEK-293T [6]): Non-toxic
Cc1ccc(-c2ccc(NC(=O)c3cc(I)cc(I)c3O)cc2)cc1 |  | 0.99 |  |  |  | 
Cc1cc(C(C#N)c2ccc(Cl)cc2)c(Cl)cc1NC(=O)c1cc(I)cc(I)c1O (stereo not given) [CLOSANTEL] | Active |  | Active |  | Active | Activity (Caenorhabditis elegans [15]): Non-toxic; Drug metabolism (Caenorhabditis elegans [16]): metabolite_detected; Drug metabolism (Caenorhabditis elegans [17]): metabolite_notdetected; Drug metabolism (Caenorhabditis elegans [18]): metabolite_notdetected; Drug metabolism (Caenorhabditis elegans [19]): metabolite_notdetected; Drug metabolism (Caenorhabditis elegans [20]): metabolite_detected
COc1c(I)cc(I)cc1C(=O)Nc1ccc2ccccc2c1 | inactive | 0.89 | inactive | Active | Active | inhibition (Onchocerca volvulus [4]): inactive; Drug uptake (Caenorhabditis elegans [14]): 1.28 nmol/mg
O=C(Nc1ccc(-c2ccccc2)cc1)c1cc(I)cc(I)c1O |  | 0.47 |  |  | Active | inhibition [5]: Active; inhibition (Plasmodium falciparum): inactive; inhibition (Brugia malayi): inactive; inhibition (Entamoeba histolytica): inactive
O=C(Nc1ccc(Oc2ccccc2Cl)cc1)c1cc(I)cc(I)c1O |  | 1.2 |  |  |  | 
O=C(Nc1ccc(Oc2ccccc2)cc1)c1cc(I)cc(I)c1O | Active | 1.98 | Active |  |  | 
O=C(Nc1ccc2ccccc2c1)c1cc(I)cc(I)c1 | inactive | 1.29 | inactive |  |  | 
O=C(Nc1ccc2ccccc2c1)c1cc(I)cc(I)c1O | Active | 0.94 | Active | Active | Active | inhibition at 1 µM (Onchocerca volvulus [4]): 84%; Drug uptake (Caenorhabditis elegans [14]): 1.13 nmol/mg; Activity (HEK-293T [6]): Non-toxic
COc1c(I)cc(I)cc1C(=O)Nc1ccc(Oc2ccccc2)cc1 | inactive | 1.28 | inactive |  |  | 
COc1c(I)cc(I)cc1C(=O)O |  |  |  | inactive |  | 
O=C(Nc1ccc(Oc2ccccc2)cc1)c1cc(I)cc(I)c1 | inactive | 1.06 | inactive |  |  | 
